In article PMC6511231 (Cell reports, 2018):
Entries after “also recorded” stand apart in the source; their conditions may differ. Read-outs that look alike come from different tables or passages of the source.

Legend:
HeLaLIN28A = experiment: let-7-sensitive dual luciferase reporter assay, HeLaLIN28A; format: cell-based, human; conditions: 100 μM or higher concentrations, 48 hr
Summary of the method: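 A HeLa clone stably expressing low-level FLAG-LIN28A plus the 8×let-7 Renilla/firefly dual-luciferase sensor was treated 48 hr with vehicle (DMSO) or test compound at the indicated concentrations. Dual luciferase activity was then assayed, with firefly as internal control. Runs used 3 or 5 biological replicates; Student's t test against vehicle.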

[1] = target: T1, mouse LIN28Δ, mouse TUT4 and pre-let-7g (Mus musculus, UniProt Q8K3Y3); experiment: LIN28-mediated let-7 oligouridylation assay; format: biochemical; conditions: for Inhibition of LIN28-mediated oligouridylation: 40 μM compound, 37°C, denaturing PAGE
T1 sequence (Q8K3Y3 16-184): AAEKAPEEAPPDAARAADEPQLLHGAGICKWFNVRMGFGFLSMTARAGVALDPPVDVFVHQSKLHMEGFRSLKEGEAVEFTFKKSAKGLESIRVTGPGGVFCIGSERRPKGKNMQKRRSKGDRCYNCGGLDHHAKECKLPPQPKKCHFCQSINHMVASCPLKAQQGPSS
T1 sequence (B2RX14 230-1424 partner): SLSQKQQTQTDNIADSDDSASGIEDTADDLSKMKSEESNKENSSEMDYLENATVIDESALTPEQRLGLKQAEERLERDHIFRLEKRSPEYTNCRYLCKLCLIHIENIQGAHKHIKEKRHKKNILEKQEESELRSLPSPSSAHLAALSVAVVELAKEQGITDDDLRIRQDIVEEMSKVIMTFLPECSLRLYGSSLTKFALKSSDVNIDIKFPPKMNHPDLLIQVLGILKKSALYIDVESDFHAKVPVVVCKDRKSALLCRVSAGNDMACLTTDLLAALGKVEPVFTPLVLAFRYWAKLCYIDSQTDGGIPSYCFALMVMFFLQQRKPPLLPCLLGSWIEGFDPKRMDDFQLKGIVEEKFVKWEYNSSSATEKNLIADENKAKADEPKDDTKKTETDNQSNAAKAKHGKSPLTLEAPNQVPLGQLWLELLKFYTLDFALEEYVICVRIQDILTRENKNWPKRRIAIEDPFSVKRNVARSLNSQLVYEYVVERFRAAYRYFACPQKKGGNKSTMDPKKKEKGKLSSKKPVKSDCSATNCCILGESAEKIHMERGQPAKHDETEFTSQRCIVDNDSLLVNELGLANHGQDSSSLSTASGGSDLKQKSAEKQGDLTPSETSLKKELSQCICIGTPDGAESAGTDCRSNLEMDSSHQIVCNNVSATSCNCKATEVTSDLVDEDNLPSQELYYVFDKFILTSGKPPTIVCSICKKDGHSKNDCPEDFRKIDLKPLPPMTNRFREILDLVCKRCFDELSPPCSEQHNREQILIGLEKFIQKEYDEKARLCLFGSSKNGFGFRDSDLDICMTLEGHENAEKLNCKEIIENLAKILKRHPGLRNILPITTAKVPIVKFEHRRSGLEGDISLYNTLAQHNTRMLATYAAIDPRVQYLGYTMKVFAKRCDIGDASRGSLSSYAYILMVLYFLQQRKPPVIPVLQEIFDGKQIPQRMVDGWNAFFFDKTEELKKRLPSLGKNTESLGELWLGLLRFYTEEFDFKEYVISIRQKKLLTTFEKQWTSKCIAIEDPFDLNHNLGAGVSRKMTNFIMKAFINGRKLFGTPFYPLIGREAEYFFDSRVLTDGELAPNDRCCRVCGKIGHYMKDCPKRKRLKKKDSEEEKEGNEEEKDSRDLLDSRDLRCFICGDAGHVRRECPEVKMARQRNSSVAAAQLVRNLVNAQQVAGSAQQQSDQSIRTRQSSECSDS
Summary of the method: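 Mouse LIN28A, mouse TUT4 (230–1424) and in vitro-transcribed, T4 PNK-radiolabelled pre-let-7g were incubated with test compound (40 μM screen; 80 μM follow-up) for 40 min at 37°C. Buffer: 20 mM Tris 7.5, 5% glycerol, 6 mM MgCl2, 6 mM DTT, 50 μM ZnCl2, 40 mM KCl, 200 μM UTP. Reactions were stopped with EDTA/SDS/proteinase K (50°C, 30 min) and run on denaturing PAGE. RNA and DMSO served as controls.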

Solubility in solution = format: physicochemical; conditions: water / solution
[2] = system: HeLa cells that do not express LIN28; experiment: Toxicity to HeLa cells; format: cell-based, human
[3] = system: LIN28-expressing mouse embryonic stem cells; experiment: Toxicity to mouse embryonic stem cells; format: cell-based
[4] = target: mouse LIN28Δ:preE-let-7d complex (Mus musculus, UniProt Q8K3Y3); experiment: HSQC spectroscopy; format: binding; conditions: 15N-labeled mouse LIN28Δ with unlabeled preE-let-7d
LIN28Δ [5] = target: T2, LIN28Δ (human, UniProt Q9H9Z2 16-187); experiment: fluorescence polarization
T2 sequence: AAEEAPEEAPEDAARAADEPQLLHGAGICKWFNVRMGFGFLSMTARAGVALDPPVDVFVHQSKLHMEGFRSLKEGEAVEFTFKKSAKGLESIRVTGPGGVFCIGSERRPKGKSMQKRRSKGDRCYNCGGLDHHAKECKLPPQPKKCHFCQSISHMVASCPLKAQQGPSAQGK

LIN28ΔF73A/Y140A = target: T3, LIN28ΔF73A/Y140A (human, UniProt Q9H9Z2 16-187, F73A;Y140A); experiment: fluorescence polarization
T3 sequence: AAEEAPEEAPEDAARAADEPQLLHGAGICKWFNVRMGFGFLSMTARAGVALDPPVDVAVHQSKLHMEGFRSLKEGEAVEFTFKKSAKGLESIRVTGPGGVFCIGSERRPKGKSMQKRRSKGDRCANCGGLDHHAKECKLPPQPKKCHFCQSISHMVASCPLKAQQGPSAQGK

LIN28ΔY140A = target: T4, LIN28ΔY140A (human, UniProt Q9H9Z2 16-187, Y140A); experiment: fluorescence polarization
T4 sequence: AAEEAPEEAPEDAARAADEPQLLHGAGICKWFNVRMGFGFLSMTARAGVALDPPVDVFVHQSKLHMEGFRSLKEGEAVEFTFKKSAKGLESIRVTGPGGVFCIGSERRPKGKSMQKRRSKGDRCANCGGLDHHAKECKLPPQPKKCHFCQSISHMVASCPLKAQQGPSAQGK

LIN28ΔF73A [6] = target: T5, LIN28ΔF73A (human, UniProt Q9H9Z2 16-187, F73A); experiment: fluorescence polarization
T5 sequence: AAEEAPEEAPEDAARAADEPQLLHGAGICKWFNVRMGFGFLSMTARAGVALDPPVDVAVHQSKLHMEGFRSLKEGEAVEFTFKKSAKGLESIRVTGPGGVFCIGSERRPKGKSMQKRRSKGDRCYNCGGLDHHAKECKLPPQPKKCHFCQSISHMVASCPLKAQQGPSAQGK

LIN28Δ [7] = target: T2, LIN28Δ; experiment: competition
LIN28Δ [8] = target: T2, LIN28Δ; experiment: competition; remark: listed apart in the source
LIN28ΔF73A [9] = target: T5, LIN28ΔF73A; experiment: competition

CNc1cncc(C(=O)O)c1 [5-(methylamino)nicotinic acid]
Relative Renilla luciferase activity (HeLaLIN28A): significant reduction of the relative Renilla luciferase activity; also recorded: weak activities | Inhibition of LIN28-mediated let-7 oligouridylation ([1]; 80 μM, compared to DMSO negative control): weak activities

CC1(C)C(=O)N=C2C1=C(O)C(=O)c1ccccc12 [BVT-948]
Inhibition of LIN28-mediated oligouridylation [1]: completely inhibited

C=CC(C)(C)c1[nH]c2ccccc2c1C1=C(O)C(=O)C(c2c[nH]c3c(CC=C(C)C)cccc23)=C(O)C1=O [DAQ-B1, demethylasterriquinone B1]
Inhibition of LIN28-mediated oligouridylation [1]: completely inhibited

Cc1cc2c(C(C)C)c(O)c(O)c(C=O)c2c(O)c1-c1c(C)cc2c(C(C)C)c(O)c(O)c(C=O)c2c1O [Gossypol]
Inhibition of LIN28-mediated oligouridylation [1]: completely inhibited

O=C1C=CC(=NS(=O)(=O)c2ccc(C(=O)O)cc2)C=C1 [LI20]
Solubility (Solubility in solution): poor solubility in solution | Inhibition of LIN28-mediated oligouridylation [1]: completely inhibited

c1ccc(CN(CCN(Cc2ccccn2)Cc2ccccn2)Cc2ccccn2)nc1 [TPEN]
Toxicity [2]: shows toxicity | Inhibition of LIN28-mediated oligouridylation [1]: completely inhibited | Toxicity [3]: shows toxicity | HSQC peak intensity changes [4]: a number of peaks had significant reduction in intensity

GGGGUAGUGAUUUUACCCUGUUUAGGAGAU (structured_RNA) [preE-let-7f-1-FAM]
Kd (LIN28Δ [5]): 28.5 nM | Kd (LIN28ΔF73A/Y140A): 589 nM | Kd (LIN28ΔY140A): 78.5 nM | Kd (LIN28ΔF73A [6]): 72.4 nM

GGGGUAGUGAUUUUACCCUGUUUAGGAGAU (structured_RNA) [preE-let-7f-1 unlabeled]
IC50 (LIN28Δ [7]): 44 nM

GGGGUAGUGAUUUUACCCUGUUUA (structured_RNA) [CSD-binding riboprobe]
IC50 (LIN28Δ [7]): 157 nM

UAGGAGA (ssRNA) [ZKD-binding riboprobe UAGGAGA]
IC50 (LIN28Δ [8]): 3500 nM | IC50 (LIN28ΔF73A [9]): 1200 nM
